Screens deposited in PubChem BioAssay by several laboratories.
Sampled rows, rich in hits. Any-hit rate of the full collection: about 1.9%.
PHOSPHO1 inh: PHOSPHO1 (human) inhibition; recombinant PHOSPHO1, absorbance phosphatase assay; inhibition, % at 13.3 µM; actives 1.1% (n = 290,000); AID 1565; Q8TCT1; in the data active means inhibition above about 60%
IDE act: boosts human insulin-degrading enzyme activity in HEK cells. P14735. FAbeta-B cleavage, fluorescence polarization; 0% vehicle, 100% cell-free pure enzyme wells. activation, % at 5.96 µM. actives 0.073% (n = 340,000);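 active means activation above the mean of all tested compounds plus 3 SD, set per screening campaign, cut at about 17% in these data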
Target sequence (P14735 whole entry, looked up): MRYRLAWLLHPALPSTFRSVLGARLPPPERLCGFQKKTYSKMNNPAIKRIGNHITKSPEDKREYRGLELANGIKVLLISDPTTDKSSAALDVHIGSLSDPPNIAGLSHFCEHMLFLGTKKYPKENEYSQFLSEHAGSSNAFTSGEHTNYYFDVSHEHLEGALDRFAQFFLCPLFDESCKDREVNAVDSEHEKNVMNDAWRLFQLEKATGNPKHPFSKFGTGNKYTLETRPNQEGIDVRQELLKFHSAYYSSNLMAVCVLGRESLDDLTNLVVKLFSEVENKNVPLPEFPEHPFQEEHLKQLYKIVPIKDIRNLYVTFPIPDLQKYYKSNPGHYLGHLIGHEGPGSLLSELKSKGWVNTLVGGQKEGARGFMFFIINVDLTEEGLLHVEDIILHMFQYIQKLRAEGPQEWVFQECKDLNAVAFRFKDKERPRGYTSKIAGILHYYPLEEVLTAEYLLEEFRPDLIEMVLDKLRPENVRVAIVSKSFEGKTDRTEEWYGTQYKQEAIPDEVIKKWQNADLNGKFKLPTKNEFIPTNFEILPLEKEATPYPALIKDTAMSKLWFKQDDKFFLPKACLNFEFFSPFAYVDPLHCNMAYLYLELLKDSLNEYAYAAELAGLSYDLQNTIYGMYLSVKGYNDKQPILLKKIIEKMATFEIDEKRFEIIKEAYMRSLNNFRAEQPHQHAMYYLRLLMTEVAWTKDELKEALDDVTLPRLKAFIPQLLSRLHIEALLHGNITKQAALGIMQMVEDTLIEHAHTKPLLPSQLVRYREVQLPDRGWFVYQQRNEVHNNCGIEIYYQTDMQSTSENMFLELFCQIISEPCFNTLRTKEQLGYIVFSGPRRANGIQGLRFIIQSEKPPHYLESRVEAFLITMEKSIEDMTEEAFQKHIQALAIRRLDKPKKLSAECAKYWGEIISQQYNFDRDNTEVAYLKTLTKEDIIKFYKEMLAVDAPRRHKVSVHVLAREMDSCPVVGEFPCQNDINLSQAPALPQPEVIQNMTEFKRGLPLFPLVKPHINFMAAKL
IDE inh: inhibitors of human insulin-degrading enzyme in cells. HEK cells, FAbetaB cleavage, fluorescence polarization. actives 0.41% (n = 320,000). inhibition, % at 5.59 µM. P14735;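 active means percent inhibition above the average of all tested compounds plus 3 SD, set per screening campaign, cut at about 16% in these data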;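 further: IDE supplied by intact live HEK cells; FP after avidin binding of uncleaved biotin substrate so inhibition keeps polarization high; 0% = DMSO wells and 100% = 60 µM reference IDE inhibitor Ii1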
procasp7 counter: counter-screen: procaspase-7 (human) activation; actives 0.093% (n = 330,000); activation, % at 8.5 µM; AID 463210; P55210; recombinant procaspase-7, Ac-DEVD-pNA absorbance 405 nm; D23A/D198A/D206A triple mutant, cannot self-cleave; scale: DMSO 0, 5 µM enzyme 100;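 active means percent activation above the screen-wide mean plus 3 SD, cut at about 25% in these data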
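buffer or medium = Zinc-free HEPES/NaCl buffer, pH 7.4 | material = Procaspase-7 triple mutant (PC-7 D3A) | input = 2 µM procaspase-7 mutant as dispensed | signal = Epi-absorbance of released pNA at 405 nm, two timepoints | timing = 1 h preincubation, 2 h reaction | replicates = singlicate compound testing | evaluation = % activation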
UBC13 polyUb: blocks human UBC13 polyubiquitin chain formation; TR-FRET; actives 0.47% (n = 330,000); AID 485273; inhibition, % at 20 µM; in the data active means inhibition above about 45%, passing the limit was not always enough
proCasp3 act: activators of human procaspase-3; P42574; recombinant procaspase-3 D3A, Ac-DEVD-pNA absorbance 405 nm; activation, % at 8.5 µM; actives 0.11% (n = 330,000);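 active means activation above the mean of all tested compounds plus 3 SD, cut at about 21% in these data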;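 further: 0% = DMSO alone and 100% = DMSO wells spiked with extra 5 µM PC-3 D3A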
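Test system: Procaspase-3 D3A mutant, all three cleavage aspartates alanine | Dosing: Single dose, 8.5 µM nominal compound, 0.8% DMSO | Schedule: 1 h preincubation, 2 h reaction | Technique: 405 nm absorbance of p-nitroaniline, reads at 0 and 120 min | Repeats: One well per compound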
* hit, by the source's call.

Screening C=CCn1c(C(C)NC(=O)c2ccc(C)cc2)n[nH]c1=S (stereo unspecified) returned PHOSPHO1 inh -5, IDE act -4, IDE inh 2, procasp7 counter 5, UBC13 polyUb -8 and proCasp3 act -2.
Screening O=C(CSc1nc2ccccc2nc1SCC(=O)N1CCCCC1)N1CCCCC1 returned PHOSPHO1 inh 71*, IDE act -4, IDE inh 0, procasp7 counter 2, UBC13 polyUb 17 and proCasp3 act 5.
`Cc1cc2[nH]c3c4ccccc4nc(C)c3c2cc1C` gave IDE act 0.
For O=C(COC(=O)CCc1nc2ccccc2c(=O)[nH]1)Nc1ccc(Cl)cn1 the results were PHOSPHO1 inh 74*, IDE act 4, IDE inh 6, procasp7 counter 12, UBC13 polyUb 5 and proCasp3 act -1.
Cc1ccsc1C(=O)OC(C)C(=O)NC1CCCCC1C (stereo unspecified) was read as IDE act 7 and UBC13 polyUb 2.
CCN1CCN(C2=CC3=CC(=C(C#N)C#N)CCC3CC2)CC1 (stereo unspecified) was read as PHOSPHO1 inh -4 and IDE act 35*.
For CC(C)(C)Nc1nc(SCC(=O)Nc2ccccc2)nc(N2CCOCC2)n1 the results were PHOSPHO1 inh 10, IDE act -1, IDE inh 2, procasp7 counter 1, UBC13 polyUb -10 and proCasp3 act -4.
For CCOC(=O)/C(=C/C=C1\Sc2cc(C)c(C)cc2N1CC)C(C)=O the results were PHOSPHO1 inh 20 and IDE act -124.
`CN(C)c1nc(-c2ccccc2)c2cc(Cl)ccc2n1` gave PHOSPHO1 inh 22, IDE act 5, IDE inh -5, procasp7 counter 5, UBC13 polyUb 23 and proCasp3 act 4.
O=C(Nc1ccccc1)c1ccc(F)c(S(=O)(=O)N2CCOCC2)c1 was read as PHOSPHO1 inh 10, IDE act 2, IDE inh 3, procasp7 counter 2, UBC13 polyUb 8 and proCasp3 act 3.
For Cc1onc(-c2ccccc2)c1C(=O)OCC(=O)Nc1ccc2c(c1)OCO2 the results were PHOSPHO1 inh 5, IDE act 3, IDE inh 0, procasp7 counter 9, UBC13 polyUb 13 and proCasp3 act -1.
CCCCOC(=O)Sc1nc2ccccc2o1 was read as PHOSPHO1 inh 94*, IDE act 6, IDE inh -3, procasp7 counter -5, UBC13 polyUb -10 and proCasp3 act -4.
`Cn1c(N)c(C#N)c2c(c1=S)CSC(C)(C)C2` gave PHOSPHO1 inh 91*, IDE act -2, IDE inh 4, procasp7 counter -4, UBC13 polyUb -8 and proCasp3 act -4.
`CCOC(=O)C1CCCN(Cc2cccs2)C1` (stereo unspecified) gave PHOSPHO1 inh 73*, IDE act -3, IDE inh 1, procasp7 counter -12, UBC13 polyUb -1 and proCasp3 act -5.
Screening O=[N+]([O-])c1cc2c(cc1/C=N/n1c(-c3ccccn3)n[nH]c1=S)OCO2 returned PHOSPHO1 inh 74*, IDE act -4, IDE inh -3, procasp7 counter -12 and proCasp3 act -18.
For C/C=C/C(=O)Nc1cccc(C2=NOC3(C2)C[C@H](C(N)=O)N(C(=O)c2ccccc2C(=O)c2ccccc2)C3)c1 (stereo partly specified) the results were PHOSPHO1 inh 18 and UBC13 polyUb 52*.
Screening CCOC(=O)c1c(CSC(=N)N)n(-c2ccc(C)cc2)c2cc(Br)c(OC(C)=O)cc12 returned PHOSPHO1 inh 24, IDE act 18*, IDE inh 2, procasp7 counter 3, UBC13 polyUb 56* and proCasp3 act 2.
For Cc1cc(N/N=C/c2cccc(Cl)c2)nc(NCc2ccccc2)n1 the results were PHOSPHO1 inh -2, IDE act 5, IDE inh 5, procasp7 counter 0, UBC13 polyUb 18 and proCasp3 act 0.
For Cn1c(-c2cccc([N+](=O)[O-])c2)cnc1NCc1cccc(F)c1 the results were PHOSPHO1 inh 36, IDE act -1, IDE inh 3, procasp7 counter -3, UBC13 polyUb 5 and proCasp3 act 2.
`CC(=O)N(C)c1cccc(-c2ccc3nnc(C)n3n2)c1` gave PHOSPHO1 inh 33, IDE act 2, IDE inh 0, procasp7 counter 5, UBC13 polyUb 4 and proCasp3 act 0.
`c1coc(-c2nnc3sc(C4CCCCC4)nn23)c1` gave PHOSPHO1 inh 72*, IDE act 2, IDE inh 0, procasp7 counter -14, UBC13 polyUb -8 and proCasp3 act 2.
Screening Cc1ccc(NC(=O)CSC2=C(C#N)C(c3ccc4c(c3)OCO4)C3=C(CCCC3=O)N2)c(C)c1 (stereo unspecified) returned PHOSPHO1 inh 72*, IDE act 0, IDE inh 11, procasp7 counter 1, UBC13 polyUb 6 and proCasp3 act -3.
COc1cccc(OC)c1C(=O)Nc1cccc(-n2cnnn2)c1 was read as PHOSPHO1 inh 72*, IDE act -2, IDE inh 2, procasp7 counter 0, UBC13 polyUb -1 and proCasp3 act 2.
`COc1ccccc1NC(=O)C(C)OC(=O)C1CCC(C(C)(C)C)CC1` (stereo unspecified) gave IDE act 0, IDE inh 1, procasp7 counter -1, UBC13 polyUb 0 and proCasp3 act -11.
`Cc1cc(C)n(Cc2n[nH]c(=S)n2Cc2ccccc2)n1` gave PHOSPHO1 inh 90*, IDE act -6, IDE inh 3, procasp7 counter 5, UBC13 polyUb 3 and proCasp3 act 0.
COc1ccc(CC(=O)Nc2cccc(-c3csc(C)n3)c2)cc1 was read as PHOSPHO1 inh 12, IDE act -2, IDE inh 6, procasp7 counter 2, UBC13 polyUb -1 and proCasp3 act -4.
For N#CC1=C(N)SC(N)=C(C#N)C1c1c(Cl)cccc1Cl the results were PHOSPHO1 inh 82*, IDE act -5, IDE inh 1, procasp7 counter -25, UBC13 polyUb inconclusive and proCasp3 act -28.
CC(C)OC(=O)CC(=O)c1sc2nc3c(cc2c1N)CN(C)CC3 was read as PHOSPHO1 inh 82*, IDE inh -5, procasp7 counter -18, UBC13 polyUb -49 and proCasp3 act -6.
